SMILES strings stand for the structures.

Assay [1] relates to Rattus norvegicus. In words: The compound was evaluated for the % peak inhibition of angiotensin II pressor response for dose of 0.3 mg/kg peroral administration in conscious rats. The class given is functional. Particulars: route oral. Put shortly: (§1)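 Conscious normotensive rats received antagonists as potassium salts, iv or po. Pressor responses to exogenous AII were measured repeatedly after dosing and reported as % peak inhibition (mean ± SE) and duration of action in h. Methoxamine pressor response served as a specificity check.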

The subject of assay [2] is Rattus norvegicus. Description: The duration of action for the % peak inhibition of angiotensin II pressor response for dose of 0.3 mg/kg peroral administration in conscious rats. It counts as functional. The conditions noted are these: route oral. The method, boiled down:
as §1

Assay [3] has as its system Rattus norvegicus. In words: The compound was evaluated for the % peak inhibition of angiotensin II pressor response for dose of 0.1 mg/kg intravenous administration in conscious rats. It counts as functional. The method, boiled down:
as §1

In assay [4] the test system is Rattus norvegicus. In words: The duration of action for the % peak inhibition of angiotensin II pressor response for dose of 0.1 mg/kg intravenous administration in conscious rats. The class given is functional. Put shortly:
as §1

In assay [5] the target is T1, Type-2 angiotensin II receptor (Rattus norvegicus, UniProt P35351).
T1 sequence (P35351 whole entry): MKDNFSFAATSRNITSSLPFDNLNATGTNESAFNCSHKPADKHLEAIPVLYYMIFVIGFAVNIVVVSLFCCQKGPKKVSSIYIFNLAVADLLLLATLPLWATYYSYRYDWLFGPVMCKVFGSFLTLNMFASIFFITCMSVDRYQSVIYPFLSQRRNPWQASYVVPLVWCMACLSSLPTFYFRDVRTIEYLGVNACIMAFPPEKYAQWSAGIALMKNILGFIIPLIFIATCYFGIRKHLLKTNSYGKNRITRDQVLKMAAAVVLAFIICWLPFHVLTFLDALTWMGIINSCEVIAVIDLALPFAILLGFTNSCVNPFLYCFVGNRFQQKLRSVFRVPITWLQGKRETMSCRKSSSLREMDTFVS
Description: In vitro binding affinity for angiotensin II AT2 receptor in rat midbrain. The method, boiled down:
(§2)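 Radioligand binding IC50 values. AT1 was measured on rabbit aortic receptor preparations and AT2 on rat midbrain receptor preparations.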

Assay [6] addresses T2, Type-1 angiotensin II receptor (Oryctolagus cuniculus, UniProt P34976).
T2 sequence (P34976 whole entry): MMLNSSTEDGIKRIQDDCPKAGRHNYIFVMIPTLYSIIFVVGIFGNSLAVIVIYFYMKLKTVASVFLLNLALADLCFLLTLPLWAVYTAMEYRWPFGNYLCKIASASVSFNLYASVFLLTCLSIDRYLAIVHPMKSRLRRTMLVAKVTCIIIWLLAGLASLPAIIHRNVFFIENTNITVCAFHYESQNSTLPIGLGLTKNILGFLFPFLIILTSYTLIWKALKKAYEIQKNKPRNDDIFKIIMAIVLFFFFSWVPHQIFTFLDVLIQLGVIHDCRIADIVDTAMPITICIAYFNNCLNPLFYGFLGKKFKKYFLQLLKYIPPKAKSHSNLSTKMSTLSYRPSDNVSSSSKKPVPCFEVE
In words: In vitro binding affinity for angiotensin II AT1 receptor in rabbit aorta. It counts as tissue-based. The method, boiled down: as §2

For assay [7], the system named is Rattus norvegicus. In words: The compound was evaluated for the % peak inhibition of angiotensin II pressor response for dose of 1.0 mg/kg intravenous administration in conscious rats. The class given is functional. The method, boiled down: as §1
Assay [8] has as its system Rattus norvegicus. In words: The duration of action for the % peak inhibition of angiotensin II pressor response for dose of 1.0 mg/kg intravenous administration in conscious rats. It counts as functional. The method, boiled down: as §1
Assay [9] in a line: Ratio of the of A II pressor responses in dog, p.o./i.v. The class given is functional. Put shortly: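 Conscious normotensive mongrel dogs with an arterial catheter for continuous mean arterial pressure and vein catheters for dosing. Patency checked with norepinephrine 1.6 μg/kg iv. AII 0.1 μg/kg iv boluses given at –45, –30 and –15 min. Antagonist given iv or by oral gavage at 0 min, then AII rechallenged repeatedly to 6 h (24 h if needed). Ratio is oral ED50 divided by iv ED50.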

Assay [10] has as its system Rattus norvegicus. Description: The compound was evaluated for the ED50 for inhibition of A II pressor response in rats for intravenous administration.
Assay [11] is described as follows: Ratio of the of A II pressor responses in rhesus monkey, p.o./i.v. The class given is functional. Put shortly: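 Sodium/volume-depleted rhesus monkeys dosed iv or orally; inhibition of the AII pressor response tracked over time. Ratio is oral ED50 divided by iv ED50.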
The target in assay [12] is T3, Angiotensin II receptor (Rattus norvegicus) (UniProt P29089+P25095+P35351).
Assay [13] deals with Rattus norvegicus. Description: The duration of action for the % peak inhibition of angiotensin II pressor response for dose of 0.03 mg/kg intravenous administration in conscious rats.
The subject of assay [14] is Rattus norvegicus. Description: The compound was evaluated for the % peak inhibition of angiotensin II pressor response for dose of 0.1 mg/kg peroral administration in conscious rats. The class given is functional. The conditions noted are these: route oral. Put shortly:
as §1

Assay [15] deals with Canis familiaris. In words: The compound was evaluated for the ED50 for inhibition of A II pressor response in dogs for intravenous administration.
Assay [16] deals with Canis familiaris. In words: The compound was evaluated for the ED50 for inhibition of A II pressor response in dogs for peroral administration.
Assay [17] is described as follows: Ratio of the of A II pressor responses in rat, p.o./i.v. It counts as functional. Put shortly:
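Conscious normotensive rats; potassium salt given iv or orally; inhibition of the pressor response to exogenous iv AII followed over time. Ratio is oral ED50 divided by iv ED50.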

Assay [18] has as its system Rattus norvegicus. In words: The compound was evaluated for the % peak inhibition of angiotensin II pressor response for dose of 1.0 mg/kg peroral administration in conscious rats. It counts as functional. Particulars: route oral. Put shortly:
as §1

Assay [19] deals with Rattus norvegicus. In words: The duration of action for the % peak inhibition of angiotensin II pressor response for dose of 1.0 mg/kg peroral administration in conscious rats. The class given is functional. The conditions noted are these: route oral. The method, boiled down: as §1
Assay [20] deals with T3, Angiotensin II receptor (Rattus norvegicus). This is another data set of the same source.
Assay [21] relates to Macaca mulatta. Description: The compound was evaluated for the ED50 for inhibition of A II pressor response in rhesus monkeys for intravenous administration.
Assay [22] has as its system Macaca mulatta. Description: The duration of action for the % peak inhibition of A II pressor response for dose of 0.1 mg/kg peroral administration in rhesus monkeys. Particulars: route oral.
Assay [23] deals with Macaca mulatta. Description: The compound was evaluated for the ED50 for inhibition of A II pressor response in rhesus monkeys for peroral administration.
Assay [24] concerns the target T3, Angiotensin II receptor (Rattus norvegicus). This is another data set of the same source.
In assay [25] the test system is Rattus norvegicus. Description: The duration of action for the % peak inhibition of angiotensin II pressor response for dose of 0.1 mg/kg perol administration in conscious rats. The class given is functional. The method, boiled down:
as §1

For assay [26], the system named is Rattus norvegicus. Description: The compound was evaluated for the ED50 for inhibition of A II pressor response in rat for intravenous administration.
Assay [27] relates to Rattus norvegicus. In words: The compound was evaluated for the % peak inhibition of angiotensin II pressor response for dose of 0.1 mg/kg perol administration in conscious rats. The class given is functional. Put shortly: as §1
The test system of assay [28] is Rattus norvegicus. In words: The compound was evaluated for the ED50 for inhibition of A II pressor response in rat for peroral administration.

T3 sequence (P25095 whole entry, looked up, one chain of several): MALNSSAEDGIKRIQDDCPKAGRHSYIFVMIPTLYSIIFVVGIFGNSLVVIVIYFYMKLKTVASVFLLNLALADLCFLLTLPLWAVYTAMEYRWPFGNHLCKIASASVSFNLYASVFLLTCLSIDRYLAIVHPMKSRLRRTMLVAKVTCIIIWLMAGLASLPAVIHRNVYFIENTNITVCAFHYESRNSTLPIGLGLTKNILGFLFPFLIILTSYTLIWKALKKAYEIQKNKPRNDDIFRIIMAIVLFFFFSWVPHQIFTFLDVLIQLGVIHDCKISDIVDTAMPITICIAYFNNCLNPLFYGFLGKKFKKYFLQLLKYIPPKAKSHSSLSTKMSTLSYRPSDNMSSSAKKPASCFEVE
T3 sequence (P29089 whole entry, looked up, one chain of several): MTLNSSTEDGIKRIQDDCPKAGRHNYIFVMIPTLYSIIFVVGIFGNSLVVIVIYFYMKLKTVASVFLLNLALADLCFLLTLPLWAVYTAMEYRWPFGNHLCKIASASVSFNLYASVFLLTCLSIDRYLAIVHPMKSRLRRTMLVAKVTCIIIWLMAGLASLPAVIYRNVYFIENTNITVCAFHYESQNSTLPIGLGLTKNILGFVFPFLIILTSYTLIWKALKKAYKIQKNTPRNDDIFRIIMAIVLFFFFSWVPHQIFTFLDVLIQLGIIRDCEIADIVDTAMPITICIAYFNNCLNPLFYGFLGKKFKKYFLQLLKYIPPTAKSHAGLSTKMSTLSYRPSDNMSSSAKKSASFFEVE

For the compound `CCc1nc2c(C)cc(C)nc2n1Cc1ccc(-c2ccccc2S(=O)(=O)NC(=O)C2CC2)cc1`, at 0.3 mg/kg the inhibition in vivo with Rattus norvegicus [1] was 99%. Besides, the Duration with Rattus norvegicus [2] and with Rattus norvegicus [4] was greater than 6 h in each case. Also, the inhibition in vivo (as a rule, the drop in the measured response relative to a control, in per cent) at 0.1 mg/kg in the assay on Rattus norvegicus [3] was 95%. Besides, the IC50 (commonly the concentration at which inhibition is half-maximal) in assay [5] stood at 2400 nM; in assay [6], 0.68 nM.

`CCc1nc2c(C)cc(C)nc2n1Cc1ccc(-c2ccccc2S(=O)(=O)NC(C)=O)cc1` showed an inhibition in vivo at 1 mg/kg in the assay on Rattus norvegicus [7] of 100%. In the assay on Rattus norvegicus [8], this compound had a Duration of 3.5 h. The IC50 in assay [5] was greater than 10000 nM; in assay [6] it was 2.2 nM.

As to `CCc1nc2c(C)cc(C)nc2n1Cc1ccc(-c2ccccc2S(=O)(=O)NC(=O)c2ccccc2)cc1`, the Ratio in assay [9] turned out to be 2; in [11] it was 3; in [17] it was 5. Moreover, the ED50 (commonly the dose at which the effect has come halfway, by size or by number of responders) in the assay with Rattus norvegicus [10] turned out to be 0.014 mg/kg; with Canis familiaris [15] it was 0.017 mg/kg; with Canis familiaris [16], 0.035 mg/kg; with Macaca mulatta [21], 0.036 mg/kg; with Macaca mulatta [23], 0.1 mg/kg. Also, the Duration in assay [12] is greater than 5 h; in the assay on Rattus norvegicus [13] it was 6 h; with Rattus norvegicus [4] it was 6 h; in the assay with Rattus norvegicus [19], greater than 6 h; in [20], greater than 5 h; in the assay with Macaca mulatta [22], roughly 3 h. For the same compound, the Duration in assay [24] was determined as 4 h. Besides, the values for the inhibition in vivo at 0.1 mg/kg in the assay with Rattus norvegicus [3] and with Rattus norvegicus [14] were 94% and 64%, respectively. The compound further registered an inhibition in vivo at 1 mg/kg with Rattus norvegicus [18] of 99%. In addition, the values for the IC50 in [5] and in [6] were 2900 nM and 0.2 nM, respectively.

For the compound `CCCCc1nc(Cl)c(C(=O)O)n1Cc1ccc(-c2ccccc2-c2nn[nH]n2)cc1` [CARBOXYLIC ACID METABOLITE], the IC50 in [5] is 50000 nM. In other words, the double-digit micromolar range.

For `CCc1nc2c(C)cc(C)nc2n1Cc1ccc(-c2ccccc2-c2nn[nH]n2)cc1` [L-158809], the values for the inhibition in vivo at 0.1 mg/kg in the assay on Rattus norvegicus [3] and in the assay on Rattus norvegicus [27] were 85% and 75%, respectively. Further, the Duration in the assay on Rattus norvegicus [25] and in the assay on Rattus norvegicus [4] was greater than 6 h throughout. Further, the IC50 in assay [5] was found to be 50000 nM. For the same compound, the 50% effective dose (ED50) in the assay with Rattus norvegicus [26] was 0.029 mg/kg; with Rattus norvegicus [28], 0.023 mg/kg.

The compound `CCCC(=O)NS(=O)(=O)c1ccccc1-c1ccc(Cn2c(CC)nc3c(C)cc(C)nc32)cc1` came in with an inhibition in vivo at 1 mg/kg in the assay with Rattus norvegicus [7] of 99%. Also, the Duration in the assay on Rattus norvegicus [8] is greater than 6 h. The IC50 in assay [5] turned out to be 3600 nM; in [6] it was 0.27 nM.

In the case of `CCc1nc2c(C)cc(C)nc2n1Cc1ccc(-c2ccccc2S(=O)(=O)NC(=O)C(C)C)cc1`, the inhibition in vivo at 0.1 mg/kg with Rattus norvegicus [3] was found to be 100%. In the assay on Rattus norvegicus [4], this compound came in with a Duration of 5 h. The results for the IC50 in [5] and in [6] were 1800 nM and 0.21 nM, respectively.

On to `CCCCc1nc(Cl)c(CO)n1Cc1ccc(-c2ccccc2-c2nnn[nH]2)cc1` [LOSARTAN], for which the ED50 in the assay on Rattus norvegicus [26] was determined as 0.28 mg/kg; in the assay on Rattus norvegicus [28] it was 0.66 mg/kg.
